From publication PMC6612960 (Drug Design, Development and Therapy, 2019)
pIC50: −log10 of the molar value.

How the values were obtained:
K562/MDR cells [1] = experiment: MTT assay, K562/MDR cells; assay type: cell-based, human; details: K562/MDR vs K562
[2] = system: Peripheral blood mononuclear cells (PBMCs); experiment: Trypan Blue dye exclusion, PBMCs; assay type: cell-based; details: 2 μM, 24 hours, mouse PBMCs
Outline: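 PBMCs from mouse blood isolated by Ficoll density gradient and seeded at 5×10^5 cells/well in 12-well plates in RPMI 1640 with 10% FBS. Treated with test compound (2, 4, 10 μM), PBS or melittin at 37°C for 24 h. Stained with 0.4% Trypan Blue for 5 min, washed three times in PBS and viewed by fluorescence microscopy.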

Jurkat cells [3] = experiment: Confocal laser scanning microscopy, Jurkat; assay type: cell-based, human; details: incubation 30 minutes
Outline: (§1)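 Cells exposed to FITC-labelled peptide for 30 min in the dark, harvested, rinsed three times in PBS and imaged at once by CLSM (488 nm argon excitation for FITC). For mitochondrial co-localisation, cells were then given 30 nM rhodamine 123 for 30 min in the dark, washed and imaged with 488 nm (FITC) and 525 nm (rhodamine 123) laser lines.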

K562/MDR cells [4] = experiment: Confocal laser scanning microscopy, K562/MDR; assay type: cell-based, human; details: incubation 30 minutes
Outline: as §1

HEK293 cells = experiment: Peptide binding assay; assay type: cell-based, human; details: HEK293, 30 minutes, 37°C, flow cytometry
Outline: (§2)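 Cells (human lines or mouse erythrocytes) resuspended in PBS at 1×10^6/ml and exposed to FITC-labelled peptide at 37°C for 30 min in the dark. Washed in PBS and read by flow cytometry as mean fluorescence of 10,000 cells. Mean±SEM of three independent experiments.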

erythrocytes = experiment: Peptide binding assay; assay type: cell-based; details: mouse erythrocytes, 30 minutes, 37°C, flow cytometry
Outline: as §2

K562/MDR cells [5] = experiment: LDH release, K562/MDR; assay type: cell-based, human; details: CM4 treatment (3, 9, 30 μM)
Outline: (§3)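 Cells (1×10^5/mL) in RPMI 1640 held 4 h at 37°C, then exposed to peptide at 3, 9 or 30 μM for varying times. PBS and 2% Triton X-100 controls. Cell-free supernatant mixed with tetrazolium salt reagent; formazan read at 490 nm. Leakage % = [(A−C)/(P−C)]×100 (C = PBS, P = Triton). Mean±SEM of four independent experiments.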

Jurkat cells [6] = experiment: LDH release, Jurkat; assay type: cell-based, human; details: CM4 treatment (3, 9, 30 μM)
Outline: as §3

[7] = system: leukemia cells (K562, THP-1, and U937 cells); details: read-out: IC50, anticancer activity in leukemia cells; cited from earlier work
non-cancer cells = details: even at 120 μM; cited from earlier work

COc1cccc2c1C(=O)c1c(O)c3c(c(O)c1C2=O)C[C@@](O)(C(=O)CO)C[C@@H]3O[C@H]1C[C@H](N)[C@H](O)[C@H](C)O1 [doxorubicin]
resistance of K562/MDR compared with K562 cells (K562/MDR cells [1]): a certain resistence

CC[C@H](C)[C@H](NC(=O)CN)C(=O)NCC(=O)N[C@@H](C)C(=O)N[C@H](C(=O)N[C@@H](CC(C)C)C(=O)N[C@@H](CCCCN)C(=O)N[C@H](C(=O)N[C@@H](CC(C)C)C(=O)N[C@H](C(=O)N[C@H](C(=O)NCC(=O)N[C@@H](CC(C)C)C(=O)N1CCC[C@H]1C(=O)N[C@@H](C)C(=O)N[C@@H](CC(C)C)C(=O)N[C@H](C(=O)N[C@@H](CO)C(=O)N[C@@H](Cc1c[nH]c2ccccc12)C(=O)N[C@H](C(=O)N[C@@H](CCCCN)C(=O)N[C@@H](CCCNC(=N)N)C(=O)N[C@@H](CCCCN)C(=O)N[C@@H](CCCNC(=N)N)C(=O)N[C@@H](CCC(N)=O)C(=O)N[C@@H](CCC(N)=O)C(N)=O)[C@@H](C)CC)[C@@H](C)CC)[C@@H](C)O)[C@@H](C)O)C(C)C)C(C)C [melittin]
cytotoxicity of PBMCs [2]: 100%

FITC-myristoyl-CM4: fluorescein isothiocyanate labeled myristoyl-CM4 (GRWKIFKKIEKVGQNIRDGIVKAGPAVAVVGQAATI; not fully specified; FITC, myristoyl, C-terminal amide)
FITC signal on the cells (CLSM) (Jurkat cells [3]): stronger than the FITC-CM4 signal
FITC signal on the cells (CLSM) (K562/MDR cells [4]): stronger than the FITC-CM4 signal
fluorescence intensity on cells (HEK293 cells): very weak
fluorescence intensity on cells (erythrocytes): very weak

GRWKIFKKIEKVGQNIRDGIVKAGPAVAVVGQAATI-NH2 [CM4]
LDH release (K562/MDR cells [5]): Virtually no LDH was released
LDH release (Jurkat cells [6]): Virtually no LDH was released
pIC50 [7]: 4.40 to 4.70
cytotoxicity towards non-cancer cells (non-cancer cells): no cytotoxicity
